The list is not random: actives were taken first. Their share in the collection is about 2.3%.
OXTR potentiate – potentiates the human oxytocin receptor response. P30559. CHO-OTR cells, Fluo-8 calcium fluorescence, potentiator mode; 0% = oxytocin EC15, 100% = EC100. activation, % at 3 µM. actives 0.061% (n = 320,000). AID 2445;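 active means activation above that plate's cutoff, the mean activation of tested compounds plus 3 SD, cut at about 6.6% in these data, passing the limit was not always enough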;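 further: 100% uses oxytocin at 75 nM as the full agonist control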
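Material: human OTR in CHO cells. Compound: 3.0 µM, one dose. Timing: compound 6 min at room temperature before oxytocin, 100 s read. Evaluation: % activation of max/min ratio relative to oxytocin controls. Replication: single well per compound, singlicate. Signal: Fluo-8 calcium dye fluorescence.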
OXTR agonist – activates the human oxytocin receptor; P30559; AID 2435; CHO-OTR cells, Fluo-8 calcium fluorescence; normalized: DMSO 0%, oxytocin 100%; activation, % at 3 µM; actives 0.32% (n = 320,000);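 active means activation above the mean of all tested compounds plus 3 SD, cutoff set per screening run, cut at about 20% in these data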;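 further: peak over basal fluorescence ratio from a 100 s FLIPR kinetic read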
V1aR counter – counter-screen for oxytocin receptor agonists: human V1a receptor agonists; CHO-V1R cells, Fluo-8 calcium fluorescence, agonist mode; 0% DMSO, 100% 3 nM vasopressin; AID 2797; actives 0.25% (n = 320,000); P37288; activation, % at 3 µM;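 active means activation above the mean activation of all tested compounds plus 3 SD, per screening run, cut at about 20% in these data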;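 further: signal is peak over basal fluorescence ratio across a 100 second FLIPR read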
Target sequence (P37288 whole entry, looked up): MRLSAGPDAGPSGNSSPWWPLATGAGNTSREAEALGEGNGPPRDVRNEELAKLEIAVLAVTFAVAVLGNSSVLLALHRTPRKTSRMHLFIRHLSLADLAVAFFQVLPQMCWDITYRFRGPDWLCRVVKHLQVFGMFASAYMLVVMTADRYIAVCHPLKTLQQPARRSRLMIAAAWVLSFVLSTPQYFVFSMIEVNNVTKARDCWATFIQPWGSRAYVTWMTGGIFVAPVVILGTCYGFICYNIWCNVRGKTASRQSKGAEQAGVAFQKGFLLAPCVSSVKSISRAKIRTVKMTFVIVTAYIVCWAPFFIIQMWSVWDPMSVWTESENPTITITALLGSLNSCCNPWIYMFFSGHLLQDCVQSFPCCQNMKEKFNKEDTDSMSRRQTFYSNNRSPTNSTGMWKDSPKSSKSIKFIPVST
TAAR1 ag – agonists of human TAAR1 | Q96RJ0 | CHO RD-HGA16 TAAR1, Fluo-8 calcium fluorescence; vehicle wells 0%, saturating PEA agonist 100% | activation, % at 3 µM | actives 0.99% (n = 360,000) | AID 624467;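 active means activation above the mean activation of all test compounds in the run plus 3 SD, cut at about 38% in these data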
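Repeats: no replicates (n 1) | Material: CHO-derived RD-HGA16 cells with stable Gα16 and human TAAR1 | Technique: Kinetic Fluo-8 calcium fluorescence | Schedule: 17-24 h seeding, 75 min 37 °C dye, 30 min RT | Evaluation: % activation from peak over basal fluorescence ratio, DMSO-to-PEA scaled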
TAAR1 antag – antagonists of human TAAR1; CHO RD-HGA16 TAAR1, Fluo-8 calcium fluorescence, antagonist; inhibition, % at 3 µM; actives 1.5% (n = 360,000); AID 624466;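 active means inhibition above a per-plate cutoff, the mean inhibition of test compounds on that plate plus 3 SD, cut at about 49% in these data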;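 further: 0% = DMSO plus EC80 beta-PEA response and 100% = DMSO alone without agonist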
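System: CHO RD-HGA16 cells bearing hTAAR1. Reagent: EC80 β-phenethylamine stimulus. Schedule: seeding 17-24 h prior, 75-min 37 °C, 30-min RT dye loading. Signal: Fluo-8 intracellular calcium dye fluorescence, real-time kinetic reads. Read-out: % inhibition from peak post-agonist over basal fluorescence ratio. Benchmarks: vehicle wells and EC80 agonist wells. Replicates: n of 1.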
TAAR1 ag conf – human TAAR1 agonism, confirmed. actives 82% (n = 2,400). CHO RD-HGA16 TAAR1, Fluo-8 calcium fluorescence; scaled: DMSO 0%, maximal phenethylamine 100%. AID 651783. shares compounds with TAAR1 ag. activation, % at 3 µM;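 active means activation above a cutoff set at the run's mean compound activation plus 3 SD, cut at about 39% in these data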
Ga16 ag counter – nonselective agonism, TAAR1 counter-screen | shares compounds with TAAR1 ag | CHO-Ga16 parental, Fluo-8 calcium fluorescence; normalized to maximal ATP response, DMSO zero | activation, % at 3 µM | actives 50% (n = 2,400);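 active means activation above the run cutoff, the mean activation over all tested wells plus 3 SD, cut at about 12% in these data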;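 further: 0% = DMSO wells and 100% = maximal ATP response on the peak over basal ratio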
TAAR1 desensitize – counter-screen for human TAAR1 agonists: agonists that desensitize TAAR1; shares compounds with TAAR1 ag; CHO RD-HGA16 hTAAR1, Fluo-8 calcium, beta-PEA response inhibition; inhibition, % at 3 µM; actives 46% (n = 2,400); AID 651951;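 active means inhibition above the run cutoff, the mean inhibition of all test compounds plus 3 SD, cut at about 49% in these data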;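 further: beta-PEA stimulus applied at its EC80; loss of beta-PEA calcium signal after compound pretreatment read as receptor desensitization; 0% = DMSO with beta-PEA at EC80 and 100% = DMSO alone without agonist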
Ga16 antag count – nonselective Ga16 antagonist in TAAR1 agonist counter-screen; shares compounds with TAAR1 ag; CHO-Ga16 ATP-induced calcium, Fluo-8 fluorescence; inhibition, % at 3 µM; actives 39% (n = 2,400);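 active means inhibition above the plate's mean compound inhibition plus 3 SD, computed per plate, cut at about 22% in these data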;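 further: 0% = EC80 ATP with DMSO and 100% = DMSO wells without ATP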
* = called active by the depositor; · = not tested or not shown.

SMILES	OXTR potentiate	OXTR agonist	V1aR counter	TAAR1 ag	TAAR1 antag	TAAR1 ag conf	Ga16 ag counter	TAAR1 desensitize	Ga16 antag count
CSc1ccccc1OCc1cc(C(=O)NCCC2=CCCCC2)no1	-3	0	0	55*	-16	38*	7	89*	58*
O=C(O)c1cc(-c2cccnc2)nc2ccc(Br)cc12	-12	0	2	10	-6	·	·	·	·
Cc1ccc2nc(/C(C#N)=C\c3cc(O)ccc3[N+](=O)[O-])[nH]c2c1	-7	-1	0	-1	9	·	·	·	·
O=C(C[n+]1ccccc1)N/N=C/c1c(F)cccc1Cl	-7	0	-1	0	-34	·	·	·	·
CCCN1CN(CCc2ccccc2)CNC1=S	5	1	-1	·	·	·	1	·	0
COc1ccccc1CNC(=O)COC(=O)/C=C/c1ccc(OC(F)F)c(OC)c1	0	-1	-1	92*	78*	47*	23*	57*	23*
CCOC(=O)[C@]12CCC=C1N(Cc1ccco1)C(=O)[C@H](CC(=O)NCCc1ccccc1OC)C2	·	·	·	62*	0	69*	-1	43	11
Fc1cc(F)c(C2SCCN2C(=S)Nc2cccc(C(F)(F)F)c2)c(F)c1 (centres undefined)	-15	18	10	66*	3	52*	31*	56*	38*
COc1ccc(-n2nc(C(=O)NCC(=O)N3CCCCCC3)c3ccccc3c2=O)cc1OC	-7	-1	0	7	6	·	·	·	·
O=C1NC(=S)SC1=Cc1ccccc1Cl	·	·	·	2	-33	·	·	·	·
COc1ccc(CCN2CC3=C(C2=O)C(c2ccccc2)NC(=O)N3C)cc1OC (centres undefined)	-6	0	0	8	0	·	·	·	·
Nc1c(C(=O)NCCc2ccccc2)sc2nc(N3CCOCC3)c3c(c12)CCCC3	-8	-1	-1	16	-2	·	·	·	·
CCOc1ccc(NC(=O)CN2C(=O)NC(C)(c3ccc(OC(F)F)cc3)C2=O)cc1 (centres undefined)	-17	43*	43*	99*	63*	125*	82*	97*	58*
O=C(NCc1ccc(F)cc1)C(=O)NCC1CCCN1S(=O)(=O)c1ccccc1 (centres undefined)	3	-1	0	-1	-6	·	·	·	·
COc1ccc2cc(C(c3nnnn3CCc3ccccc3)N3CCCC(C)C3)c(=O)[nH]c2c1 (centres undefined)	-10	0	0	54*	30	58*	3	18	14
O=C(NCc1ccc(F)cc1)C1CC(=O)N(C2CCCC2)C1 (centres undefined)	-4	0	1	8	1	·	·	·	·
Cc1cccc(NC(=O)Nc2ccncc2)c1	-7	3	3	53*	15	77*	3	36	-1
CC(NC(=O)Cc1ccc(-c2ccccc2)cc1)c1ccccc1 (centres undefined)	-19	6	2	60*	22	17	18*	7	9
CC(=O)c1cccc(NC(=S)NC(=O)Cc2ccc(Cl)cc2)c1	-25	26*	21*	94*	57*	106*	59*	85*	47*
OC(c1ccccc1)(c1ccccc1)C1CCN(CCCOc2ccc(-c3cccnc3)cc2)CC1	·	·	·	53*	37	33	21*	30	29*
CC(=O)NC12CC3CC(C1)CC(C(=O)N1CCN(S(=O)(=O)c4ccc([N+](=O)[O-])cc4)CC1)(C3)C2	·	·	·	2	-6	·	·	·	·
CC(C)C[C@H]1CNC(=S)N1CC1CCN(CCCC2CCCCC2)CC1	·	·	·	0	-15	·	·	·	·
COC(=O)NC1c2ccccc2Oc2ccc(C)cc21 (centres undefined)	-2	-2	0	43*	38	83*	38*	76*	34*
O=C(O)c1ccccc1C(=O)Nc1cccc([N+](=O)[O-])c1	4	2	0	1	-3	·	·	·	·
CC(C)c1ccc(OCC(=O)NNC(=S)NC(=O)c2ccco2)c(Br)c1	2	-1	0	44*	7	81*	59*	70*	51*
SMILES	OXTR potentiate	OXTR agonist	V1aR counter	TAAR1 ag	TAAR1 antag	TAAR1 ag conf	Ga16 ag counter	TAAR1 desensitize	Ga16 antag count
COc1ccc(-c2nn(-c3ccccc3)cc2C(=O)N2CCN(S(=O)(=O)c3ccccc3[N+](=O)[O-])CC2)cc1	·	·	·	15	20	·	·	·	·
CC(C)[C@H](NC(=O)C1CCCC1)C(=O)N1CCC[C@H]1C(=O)NCCc1ccccc1Cl	·	·	·	87*	75*	85*	-1	87*	3
O=C(CNS(=O)(=O)c1ccc(F)c(Cl)c1)NCCc1ccccc1	-16	-1	0	45*	-26	65*	8	13	-1
Cc1cc(/C=C2\SC(=O)NC2=O)c(C)n1-c1ccc(N2CCOCC2)cc1	-14	12	6	60*	22	70*	34*	31	24*
COC(=O)c1ccc(NC(=S)NCCc2ccccc2)cc1	-24	9	9	73*	54*	82*	12*	77*	28*
CC(C)C[C@H]1CN=C(Nc2ccccc2)N1CCc1ccc(F)cc1	-18	44*	59*	119*	104*	127*	80*	102*	72*
Cc1ccc(-c2nc(C(=O)NCCCN(C)C)cc3c2[nH]c2ccccc23)cc1	-8	0	0	-1	-13	·	·	·	·
O=C(C(=O)N1CCc2ccccc2C1)c1cn(CC(=O)N2CCCCC2)c2ccccc12	3	-2	0	80*	70*	102*	2	86*	12
Cn1c2ccccc2c(=O)c2c(=O)n(C3CCCCC3)c(-c3ccco3)nc21	-3	17	29*	103*	-3	87*	62*	33	25*
CCOC(=O)c1ccc(NC(=O)N2CCc3ccccc3C2)cc1	-10	3	3	63*	9	48*	12*	49*	24*
